Measured values reported in ChEMBL document CHEMBL1125427, “Synthesis of 3-(2-pyridylethyl)benzoxazolinone derivatives: potent analgesic and antiinflammatory compounds inhibiting prostaglandin E2” (1992).

Columns and labels:
Assay type in all cases: functional
Mus musculus [1] = assay: Gastric ulcerogenic activity at a dose of 300 mg/kg: group of 8 mice were considered for the test
Method in brief: (§1)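 Mice fasted 24 h with water available. Compound in methyl cellulose vehicle given by oral gavage at 0.5 mL/100 g body weight. Animals were killed after 4 h and stomachs examined for lesions under a dissecting microscope. Read-out: ulcer incidence per group of 8 and lesion length (mm/mouse ± SE).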

Mus musculus [2] = assay: Gastric ulcerogenic activity at a dose of 100 mg/kg: group of 8 mice were considered for the test; method in brief: as §1
Mus musculus [3] = assay: Intestinal ulcerogenic activity at a dose of 300 mg/kg
Method in brief: (§2)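 Fed animals were gavaged with compound on 3 consecutive days and killed 24 h after the last dose. Intestines were examined for ulcers. Read-out: ulcer incidence per group of 8 and lesion length (mm/mouse ± SE).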

Mus musculus [4] = assay: Intestinal ulcerogenic activity at a dose of 100 mg/kg; method in brief: as §2
Mus musculus [5] = assay: Intestinal ulcerogenic activity at a dose of 300 mg/kg: group of 8 mice were considered for the test; method in brief: as §2
Mus musculus [6] = assay: The compound was evaluated for inhibition of edema induced by histamine at 10 mg/mL
Method in brief: (§3)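 Female albino mice (22 ± 2 g, local breed), six per group, housed in eights with free food and water, acclimatised at least 2 days. Compound given orally at 100 mg/kg; 60 min later 0.01 mL of the phlogistic agent (histamine or serotonin) injected subcutaneously into the right hind paw plantar surface. Paw edema measured with a dial thickness gauge; effect expressed as percent inhibition.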

Mus musculus [7] = assay: The compound was evaluated for inhibition of edema induced by arachidonic acid at 1 mg/mL
Method in brief: (§4)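 Mice, six per group, dosed orally at 100 mg/kg. After 60 min, 0.01 mL of phlogistic agent (arachidonic acid or bradykinin) was injected subcutaneously into the right hind paw plantar surface. Edema was measured by dial thickness gauge and the effect expressed as percent inhibition.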

Mus musculus [8] = assay: Intestinal ulcerogenic activity at a dose of 30 mg/kg; method in brief: as §2
Mus musculus [9] = assay: Inhibitory activity against carrageenan induced paw edema in mice; set-up: concentration or dose not given beside the values
Mus musculus [10] = assay: Gastric ulcerogenic activity at a dose of 30 mg/kg: group of 8 mice were considered for the test; method in brief: as §1
Mus musculus [11] = assay: Gastric ulcerogenic activity at a dose of 30 mg/kg; method in brief: as §1
Mus musculus [12] = assay: The compound was evaluated for inhibition of edema induced by serotonin at 250 ug/mL; method in brief: as §3
Mus musculus [13] = assay: The compound was evaluated for inhibition of edema induced by PGE at […]
Method in brief: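 Mice, six per group, dosed orally at 100 mg/kg. After 60 min, PGE2 (20 μg/0.01 mL) was injected subcutaneously into the right hind paw plantar surface. Edema was measured with a dial thickness gauge and the effect expressed as percent inhibition.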

Mus musculus [14] = organism: Mus musculus; assay: Analgesic activity in mice; set-up: concentration or dose not given beside the values
Method in brief: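 Female albino mice (22 ± 2 g, local breed), groups of eight, dosed orally at 100 mg/kg as a suspension in 5% gum arabic syrup. After 1 h, 3% acetic acid was given ip at 300 mg/kg. Stretches were counted over 10 min, starting 5 min after injection. Percent activity = |n − n'|/n × 100 against syrup-only controls (n = 6).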

Mus musculus [15] = assay: Gastric ulcerogenic activity at a dose of 300 mg/kg; method in brief: as §1
Mus musculus [16] = assay: Intestinal ulcerogenic activity at a dose of 30 mg/kg: group of 8 mice were considered for the test; method in brief: as §2
Mus musculus [17] = assay: Antiinflammatory activity against CPE in mice following peroral administration of 30 mg/kg; conditions: route oral
Method in brief: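 Female albino mice (22 ± 2 g), six per group, dosed orally. After 60 min, 0.01 mL of 2% carrageenan was injected subcutaneously into the right hind paw plantar surface. Edema was read with a dial thickness gauge 3 h later. ED50 was given in mg/kg po with 95% confidence limits.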

Mus musculus [18] = assay: The compound was evaluated for inhibition of edema induced by bradykinin at 100 ug/mL; method in brief: as §4
Mus musculus [19] = assay: Intestinal ulcerogenic activity at a dose of 100 mg/kg: group of 8 mice were considered for the test; method in brief: as §2
Mus musculus [20] = assay: Gastric ulcerogenic activity at a dose of 100 mg/kg; method in brief: as §1

O=C(c1ccccc1Cl)c1cc2oc(=O)n(CCc3ccncc3)c2cc1Cl gave a Ulcer incidence (Mus musculus [1]) of 1 number/group, a Ulcer incidence (Mus musculus [2]) of 0 number/group and a Lesion length (Mus musculus [3]) of 0.4 mm mice-1. The Lesion length (Mus musculus [4]) was 0 mm mice-1, the Ulcer incidence (Mus musculus [5]) was 0 number/group and the Inhibition (Mus musculus [6]) was 9.3%. The Inhibition (Mus musculus [7]) was 43%, the Lesion length (Mus musculus [8]) was 0 mm mice-1 and the Inhibition (Mus musculus [9]) was 49.6%. For the same compound, the Ulcer incidence (Mus musculus [10]) was 0 number/group, the Lesion length (Mus musculus [11]) was 0 mm mice-1 and the Inhibition (Mus musculus [12]) was 8.4%. It also gave an Inhibition (Mus musculus [13]) of 55%, an Analgesic activity (Mus musculus [14]) of 92.61% and a Lesion length (Mus musculus [15]) of 0.4 mm mice-1. The Ulcer incidence (Mus musculus [16]) was 0 number/group, the ED50 (Mus musculus [17]) was 30 mg/kg and the Inhibition (Mus musculus [18]) was 12%. It also gave a Ulcer incidence (Mus musculus [19]) of 0 number/group and a Lesion length (Mus musculus [20]) of 0 mm mice-1.
